Statin myotox sup: suppressors of simvastatin-induced myotoxicity in C2C12 myotubes; ATP luminescence, 48 h; scaled: DMSO 0, geranylgeraniol control 100; rescue of ATP level, % at 7.49 µM; actives 0.78% (n = 330,000); AID 602340;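 active = mean ATP rescue above about 67%, or every replicate alone reaching that limit, limit read from the data, passing the limit was not always enough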;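 note: myotubes were challenged with 10 µM simvastatin during compound exposure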
PGC1a acetyl inh: lowers PGC1a acetylation signal in U2OS cells; AlphaScreen anti-acetyl-lysine; with virally co-expressed GCN5 acetyltransferase; actives 0.17% (n = 350,000); inhibition, % at 15.6 µM;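 active = every replicate shows inhibition of at least 40%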
Cneo AK release: Cryptococcus neoformans lysis via adenylate kinase release | C. neoformans lysis, adenylate kinase release luminescence, 4 h; normalised: neutral wells 0, clomiphene wells 100 | lysis activity, % at 15 µM | actives 0.2% (n = 360,000);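 active = mean lysis activity across replicates of at least 80%, whatever share of replicates individually reach that level; inactive = mean lysis activity below 80%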
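Material: C. neoformans cells; Schedule: 4 h static compound exposure, 37 °C, read 1 h post-reagent; Measured by: adenylate kinase release luminescence; Read-out: signal increase indicating cell lysis; Controls: Clomiphene as positive lysis control.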
Ecoli rRNA inh: inhibitors of bacterial rRNA selective over humanized ribosomes | AID 720706 | GFP signal change (wild-type ribosome), % (no concentration beside the values) | actives 1.6% (n = 350,000) | E. coli WT GFP vs humanized-ribosome RFP mutants, fluorescence, 24 h; hits give low values; DMSO median 0, no signal -100;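 active = significant combined selectivity score with lowered wild-type GFP, culture density cut under 30%, mutant RFP and density less affected; inactive = any of these conditions unmet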
SIRT5 block: sirtuin-5 (human) deacylase inhibition | Purified SirT5, succinyl-peptide AMC, trypsin-coupled fluorescence | actives 1.1% (n = 330,000) | inhibition, % at 15 µM | Q9NXA8; in the data active = inhibition above about 15%
Target sequence (Q9NXA8 whole entry, looked up): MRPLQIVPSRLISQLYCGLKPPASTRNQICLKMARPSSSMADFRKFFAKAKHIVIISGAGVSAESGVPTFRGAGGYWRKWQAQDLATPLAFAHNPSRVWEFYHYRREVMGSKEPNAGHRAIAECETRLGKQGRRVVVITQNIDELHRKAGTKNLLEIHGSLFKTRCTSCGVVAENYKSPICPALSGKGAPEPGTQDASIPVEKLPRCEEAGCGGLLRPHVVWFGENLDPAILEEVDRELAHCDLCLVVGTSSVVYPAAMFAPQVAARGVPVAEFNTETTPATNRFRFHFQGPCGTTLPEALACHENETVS
S100A4 inh HTS: inhibitors of human S100A4 binding to myosin IIA peptide. S100A4/TAMRA-MyoIIA peptide fluorescence polarization. inhibition, % at 10.7 µM. actives 0.14% (n = 360,000). P26447;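 active = mean inhibition of at least 70% across replicates, with every replicate also reaching that level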
Target sequence (P26447 whole entry, looked up): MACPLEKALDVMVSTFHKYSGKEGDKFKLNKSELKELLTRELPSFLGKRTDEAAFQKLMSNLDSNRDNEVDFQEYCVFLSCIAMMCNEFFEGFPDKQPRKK
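assay system = human S100A4 monomer with TAMRA-labelled myosin IIA peptide | also added = labelled myosin peptide probe, 5 nM | incubation = 5 min between mix addition and reading | control set = DMSO and TFP controls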
Of the large screens only hits and unclear results are named; the others gave an inactive call. Hits are enriched below; roughly 3% of the tested compounds scored in any of these assays.

C=C1c2cccc(O)c2C(=O)C2C(=O)[C@]3(O)C(=O)C(C(N)=O)C(=O)[C@@H](N(C)C)[C@@H]3[C@@H](O)[C@H]12 (stereo partly drawn)	SIRT5 block 46 (no result: Ecoli rRNA inh)
CCNC(=O)C[C@@H]1CC[C@H]2[C@@H](COc3ccc(NS(C)(=O)=O)cc3C(=O)N2C)O1	none
Cc1cc(-c2nnc3n2N=C(c2ccc(-c4ccccc4)cc2)CS3)n[nH]1	none (no result: Ecoli rRNA inh, SIRT5 block, S100A4 inh HTS)
C/C=C/c1ccc2c(c1)O[C@H](CN(C)C(=O)C1CCOCC1)[C@@H](C)CN([C@@H](C)CO)S2(=O)=O	none
COc1ccc(-c2cnc(N)nc2-c2ccc(OC)cc2O)cc1	Ecoli rRNA inh -27.5 (no result: Statin myotox sup)
C[C@H]1CN([C@@H](C)CO)C(=O)c2cc(NS(=O)(=O)c3ccc(Cl)cc3)ccc2O[C@H]1CN(C)C	none
CC(Nc1ncnc2ccccc12)c1ccccc1 (stereo not drawn)	Ecoli rRNA inh -29.7 (no result: PGC1a acetyl inh)
O=C(CCl)Nc1cn(-c2ccccc2)nc1-c1ccc(F)cc1	Ecoli rRNA inh -24 (no result: Statin myotox sup, Cneo AK release)
CN1C(=O)c2cc(NC(=O)NC3CCCC3)ccc2OC[C@H]2O[C@H](CC(=O)NCC3CC3)CC[C@H]21	none
COc1ccccc1C(=O)OCc1c(-c2ccccc2)ncc2ccccc12	Ecoli rRNA inh -25.1 (no result: SIRT5 block)
COC(=O)c1c(C(=O)OC)c(-c2ccc(Cl)c(Cl)c2)n2c1CCC2	Ecoli rRNA inh -29 (no result: Statin myotox sup, Cneo AK release)
C[C@H]1CN([C@@H](C)CO)C(=O)c2cc(C#CCC3CCCC3)cnc2O[C@H]1CN(C)C(=O)c1cnccn1	SIRT5 block 24
Cc1noc(C)c1S(=O)(=O)Nc1ccc2c(c1)CC(=O)N([C@H](C)CO)C[C@H](C)[C@H](CN(C)S(=O)(=O)c1cccs1)O2	Cneo AK release 115
N#C[C@H]1[C@H](c2ccccc2-c2ccccc2F)[C@@H](CO)N1C(=O)Cc1ccccc1	SIRT5 block 18 (no result: Statin myotox sup, Cneo AK release)
Cc1ccsc1C(=O)Nc1cc(Cl)ccc1-n1cncn1	PGC1a acetyl inh 61
CCCNC(=O)N1CC2(CCN(CC3CCCC3)CC2)c2c(n(C)c3cc(OC)ccc23)[C@H]1CO	none (no result: Statin myotox sup, PGC1a acetyl inh, Cneo AK release)
C=CCn1cccc(/C=C/C(=O)c2ccc(C(C)(C)C)cc2)c1=S	PGC1a acetyl inh 52.6 (no result: Cneo AK release, Ecoli rRNA inh, SIRT5 block, S100A4 inh HTS)
COCC#Cc1ccc([C@@H]2[C@@H](CO)N3C(=O)CN(C(=O)CN4CCOCC4)C[C@@H]23)cc1	none (no result: Statin myotox sup, Cneo AK release)
C[C@@H]1CCCCO[C@@H](CN(C)S(=O)(=O)c2ccc(F)cc2)[C@H](C)CN([C@@H](C)CO)C(=O)c2cc(NS(=O)(=O)c3ccc(F)cc3)ccc2O1	none (no result: Statin myotox sup, SIRT5 block, S100A4 inh HTS)
C[C@@H]1CN([C@@H](C)CO)S(=O)(=O)c2ccc(-c3ccccc3)cc2O[C@@H]1CN(C)C(=O)C1CCCCC1	none
CCCc1c(C(=O)OCC)[nH]c2c1C(=O)CCC2	SIRT5 block 29.2 (no result: PGC1a acetyl inh)
Cc1ccc(S(=O)(=O)Nc2ccc3c(c2)CC(=O)N([C@@H](C)CO)C[C@H](C)[C@@H](CN(C)C(=O)NC2CCCCC2)O3)cc1	none
CCCN(C)C[C@@H]1Oc2cc(C#C[C@@H](C)O)ccc2S(=O)(=O)N([C@H](C)CO)C[C@@H]1C	none
CO[C@@H]1CN(C)C(=O)c2ccc(NC(=O)NC(C)C)cc2OC[C@@H](C)N(C(=O)NC(C)C)C[C@@H]1C	none
O=C(c1ccncc1)N1CC(=O)N2[C@H](CO)[C@H](c3ccc(/C=C/c4ccccc4)cc3)[C@@H]2C1	none (no result: Statin myotox sup, Cneo AK release)
CCOc1ccc2c(c1)nc(SCC(=O)c1ccc(Br)s1)n2C	Statin myotox sup 70 (no result: Ecoli rRNA inh, SIRT5 block, S100A4 inh HTS)
COc1cccc(/C=N/NC(=O)CCc2ccccc2)c1	Ecoli rRNA inh -21
C[C@@H]1CN([C@@H](C)CO)C(=O)c2cc(C#Cc3ccccc3F)cnc2O[C@@H]1CN(C)S(=O)(=O)c1ccccc1F	none
CC[n+]1c(/C=C2/C=C(C)CC(C)C2)sc2ccccc21 (stereo not drawn)	none (no result: Statin myotox sup, PGC1a acetyl inh, Cneo AK release)
Cc1ccc(S(=O)(=O)N(C)C[C@@H]2OCCCC[C@@H](C)Oc3ccc(NC(=O)CCC(F)(F)F)cc3C(=O)N([C@@H](C)CO)C[C@H]2C)cc1	none (no result: Statin myotox sup)
Cc1cc(SCC(=O)OCC(=O)N(C)C2CCS(=O)(=O)C2)c(C)cc1Br (stereo not drawn)	SIRT5 block 19.1
C[C@@H]1CN([C@@H](C)CO)C(=O)c2cc(NS(=O)(=O)c3ccccc3)ccc2O[C@@H](C)CCCCO[C@H]1CN(C)S(=O)(=O)c1ccc(Cl)cc1	SIRT5 block 16 (no result: Statin myotox sup, Cneo AK release)
Cc1cc(Sc2nnc(/N=C/N(C)C)s2)c2ccccc2n1	Ecoli rRNA inh -19.8 (no result: Statin myotox sup)
O=C1CN(S(=O)(=O)c2ccccc2)C[C@@H]2[C@H](c3ccc(C#Cc4ccccc4)cc3)[C@H](CO)N12	SIRT5 block 25 (no result: Statin myotox sup, Cneo AK release)
O=C(NC1Cc2ccccc2C1)[C@@H]1N[C@@H]2c3ccc(C4=CCCCC4)c(=O)n3C[C@@H]2[C@H]1CO	none
Cc1ccc(NC(=O)Nc2ccon2)cc1Cl	Ecoli rRNA inh -34 (no result: PGC1a acetyl inh)
CC(NC(=O)COc1ccccc1)C(c1ccccc1)N1CCN(C)CC1 (stereo not drawn)	Statin myotox sup 90 (no result: PGC1a acetyl inh, Ecoli rRNA inh, SIRT5 block, S100A4 inh HTS)
C[C@@H]1COCn2nncc2CC[C@H](Cc2ccc(-c3ccccc3)cc2)C(=O)N1	none (no result: Statin myotox sup, PGC1a acetyl inh, Cneo AK release, SIRT5 block, S100A4 inh HTS)
Nn1c(SCC(=O)N2CCN(S(=O)(=O)c3ccc(Cl)cc3)CC2)nnc1-c1cccs1	none (no result: Ecoli rRNA inh, SIRT5 block, S100A4 inh HTS)
COc1ccccc1-c1ccc(SCC(=O)NCCc2ccccc2)nn1	Ecoli rRNA inh -32 (no result: Statin myotox sup)
CC(C)(C)C(=O)/C(=C\c1cccc([N+](=O)[O-])c1)n1cncn1	PGC1a acetyl inh 96.0 (no result: Ecoli rRNA inh, SIRT5 block, S100A4 inh HTS)
Cc1c(O)ccc2c(CN(C)Cc3ccccc3)cc(=O)oc12	Ecoli rRNA inh -25.5
CCCC(=O)N1CCC2(CC1)CN(C(=O)C1CCC1)[C@@H](CO)c1[nH]c3cc(OC)ccc3c12	none (no result: Statin myotox sup, PGC1a acetyl inh, Cneo AK release)
CCCN1C[C@@H](C)[C@H](OC)CN(C)C(=O)c2cc(NC(=O)c3cnccn3)ccc2OC[C@H]1C	SIRT5 block 17
COc1ccccc1NC(=O)N1[C@@H]2CNC[C@H]1C2c1ccc(-c2ccccc2OC)cc1 (stereo partly drawn)	none (no result: Statin myotox sup, PGC1a acetyl inh, Cneo AK release)
N#Cc1cccc(-c2ccc([C@@H]3[C@@H]4CN(S(=O)(=O)c5ccc(-c6ccccc6)cc5)C[C@H]3N4)cc2)c1	PGC1a acetyl inh 93 (no result: Statin myotox sup, Cneo AK release)
CCCN1CCN(C(=O)Cn2cccc2C(=O)c2ccccc2)CC1	none (no result: Ecoli rRNA inh, SIRT5 block, S100A4 inh HTS)
Cn1c2ccccc2c(=O)c2c(=O)n(Cc3ccco3)c(-c3ccc(F)cc3)nc21	Ecoli rRNA inh -38.0 (no result: Statin myotox sup)
O=C(NC(=S)Nc1nc(-c2cccc([N+](=O)[O-])c2)cs1)c1cc(Cl)ccc1Cl	none
CC1(C)C(Cl)C(=O)C(C(=O)c2ccccc2)C(=O)C1Cl (stereo not drawn)	SIRT5 block 94
CCc1nnc(NS(=O)(=O)c2ccc(NC(=S)NC(=O)/C=C/c3ccccc3)cc2)s1	Ecoli rRNA inh -37 (no result: Statin myotox sup, PGC1a acetyl inh, Cneo AK release)
COc1ccccc1-c1ccc(SCc2ccccc2F)nn1	Ecoli rRNA inh -36 (no result: Statin myotox sup, Cneo AK release)
